Activity calls are given as the source filed them. The calls are words filed in the database; no cut-off is given here. Square brackets hold non-standard residues; d marks the D form. Peptide text beside a SMILES is read from it. * marks the point of attachment. Sta = CC(C)C[C@H](N)[C@@H](O)CC(=O)O; Isovaleryl = CC(C)CC(=O)*; NHIsopentyl = CC(C)CCN*
Key:
Pepsin A = Pepsin A (Sus scrofa, UniProt P00791); test: The compound was tested for inhibition of carboxyl protease (pepsin) inhibition
In short: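 Porcine pepsin was assayed spectrophotometrically with the heptapeptide substrate Phe-Gly-His-Phe(NO2)-Phe-Ala-Phe-OMe (Km 4.0×10^-5 M). Fractional velocity (Vi/V0) was plotted against inhibitor concentration to obtain IC50. IC50 was converted to Ki with Cha's equation, Ki = (IC50 − Et/2)(1 + S/Km)^-1, using total enzyme and substrate concentrations. Time-dependent inhibitors were preincubated with enzyme for 10 min, and steady-state velocities were used.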

Pepsin A (Sus scrofa) [1] = target: Pepsin A (Sus scrofa) (UniProt P00791); test: The compound was tested for time dependent inhibition against carboxyl protease (pepsin); No inhibition
Pepsin A (Sus scrofa) [2] = target: Pepsin A (Sus scrofa) (UniProt P00791); test: The compound was tested for time dependent inhibition against carboxyl protease (pepsin); Yes

Sequence of Pepsin A (Sus scrofa) (P00791 60-385 limits assumed): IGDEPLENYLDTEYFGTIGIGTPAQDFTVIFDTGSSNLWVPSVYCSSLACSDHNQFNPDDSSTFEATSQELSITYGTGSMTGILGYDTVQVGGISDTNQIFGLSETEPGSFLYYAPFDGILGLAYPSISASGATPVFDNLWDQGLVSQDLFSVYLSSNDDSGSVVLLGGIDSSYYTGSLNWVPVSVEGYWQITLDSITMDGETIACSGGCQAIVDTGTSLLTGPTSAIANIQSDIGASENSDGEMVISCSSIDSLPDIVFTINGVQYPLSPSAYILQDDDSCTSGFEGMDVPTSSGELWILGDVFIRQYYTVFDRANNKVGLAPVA
Sequence of Pepsin A (P00791 whole entry): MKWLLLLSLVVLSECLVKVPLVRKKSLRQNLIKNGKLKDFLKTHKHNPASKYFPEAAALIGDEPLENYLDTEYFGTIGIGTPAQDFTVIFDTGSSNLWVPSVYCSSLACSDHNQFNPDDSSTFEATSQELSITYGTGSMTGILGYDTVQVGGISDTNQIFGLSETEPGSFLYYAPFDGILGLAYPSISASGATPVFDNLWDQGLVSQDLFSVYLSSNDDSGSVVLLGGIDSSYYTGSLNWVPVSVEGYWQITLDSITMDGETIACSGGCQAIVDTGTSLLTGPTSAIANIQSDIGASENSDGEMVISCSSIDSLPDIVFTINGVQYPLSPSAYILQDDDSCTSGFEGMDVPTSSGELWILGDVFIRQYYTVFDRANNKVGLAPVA

Structure (SMILES)	Ki (Pepsin A)	TDI (Pepsin A (Sus scrofa) [1])	TDI (Pepsin A (Sus scrofa) [2])
CC(C)CCNC(=O)[C@H](C)NC(=O)C[C@H](O)[C@H](CC(C)C)NC(=O)[C@@H](NC(=O)OC(C)C)C(C)C	8.6 nM	inactive	–
CCC(CC)C(=O)N[C@H](C(=O)N[C@@H](CC(C)C)[C@@H](O)CC(=O)N[C@@H](C)C(=O)NCCC(C)C)C(C)C	0.18 nM	–	Active
CC(C)CCNC(=O)[C@H](C)NC(=O)C[C@H](O)[C@H](CC(C)C)NC(=O)[C@@H](NC(=O)CC(C)(C)C)C(C)C	7.5 nM	inactive	–
CCC(C)C(=O)N[C@H](C(=O)N[C@@H](CC(C)C)[C@@H](O)CC(=O)N[C@@H](C)C(=O)NCCC(C)C)C(C)C (stereo not given in full)	0.31 nM	–	Active
CC(C)CCNC(=O)[C@H](C)NC(=O)C[C@H](O)[C@H](CC(C)C)NC(=O)[C@@H](NC(=O)CC(C)C)C(C)C	2.9 nM	–	Active

Second part, the compound after the results:

Ki (Pepsin A)	TDI (Pepsin A (Sus scrofa) [1])	TDI (Pepsin A (Sus scrofa) [2])	Structure (SMILES)
~6 nM	–	Active	CC(C)CCNC(=O)[C@H](C)NC(=O)C[C@H](O)[C@H](CC(C)C)NC(=O)[C@@H](NC(=O)[C@@H](NC(=O)OC(C)(C)C)C(C)C)C(C)C
~0.1 nM	–	Active	CC(C)CCNC(=O)[C@H](C)NC(=O)C[C@H](O)[C@H](CC(C)C)NC(=O)[C@@H](NC(=O)[C@@H](NC(=O)CC(C)C)C(C)C)C(C)C (Isovaleryl-VV[Sta]A-NHIsopentyl)
1.6 nM	–	Active	CC(C)CCNC(=O)[C@H](C)NC(=O)C[C@H](O)[C@H](CC(C)C)NC(=O)[C@@H](NC(=O)C(C)C)C(C)C
170 nM	inactive	–	CC(C)CCNC(=O)[C@H](C)NC(=O)C[C@H](O)[C@H](CC(C)C)NC(=O)[C@@H](NC(=O)OC(C)(C)C)C(C)C
11 nM	–	Active	CC(C)CCNC(=O)[C@H](C)NC(=O)C[C@H](O)[C@H](CC(C)C)NC(=O)[C@@H](NC(=O)[C@H](NC(=O)OC(C)(C)C)C(C)C)C(C)C

From ChEMBL document CHEMBL1122088, “Synthesis of analogues of the carboxyl protease inhibitor pepstatin. Effect of structure in subsite P3 on inhibition of pepsin” (J Med Chem, 1982)
